Read-outs that look alike come from different tables or passages of the source.
B1: sialoL2: salivary cystatin (cysteine protease inhibitor) from the tick Ixodes scapularis, recombinant from E. coli (protein)
chain: MELALRGGYRERSNQDDPEYLELAHYATSTWSAQQPGKTHFDTVVEVLKVETQTVAGTNYRLTLKVAESTCELTSTYNKDTCQANANAAQRTCTTVIYRNLQGEKSISSFECAAA
B2: sialoL: salivary cystatin (cysteine protease inhibitor) from the tick Ixodes scapularis, recombinant from E. coli (protein)
chain: TGVFGGYSERANHQANPEFLNLAHYATSTWSAQQPGKTHFDTVAEVVKVETQVVAGTNYRLTLKVAESTCELTSTYNKDTCLPKADAAHRTCTTVVFENLQGDKSVSPFECEAA

Assays:
[1] = target: T1, purified human cathepsin H (Homo sapiens, UniProt P09668); experiment: Inhibition of cathepsin H, fluorogenic substrate assay; assay type: biochemical
T1 sequence (P09668 98-335): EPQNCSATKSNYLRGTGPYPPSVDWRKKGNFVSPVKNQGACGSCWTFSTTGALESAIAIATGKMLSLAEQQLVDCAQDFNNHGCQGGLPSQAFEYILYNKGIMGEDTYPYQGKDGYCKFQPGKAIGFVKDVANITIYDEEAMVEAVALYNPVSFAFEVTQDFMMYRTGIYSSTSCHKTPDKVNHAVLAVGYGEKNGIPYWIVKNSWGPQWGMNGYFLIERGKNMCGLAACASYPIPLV

[2] = target: purified bovine cathepsin B (Bos taurus, UniProt P07688); experiment: Inhibition of cathepsin B, fluorogenic substrate assay; assay type: biochemical
Method in brief: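 Pre-incubated 10 min at room temperature with increasing inhibitor concentrations, then Z-Leu-Arg-AMC added (0.25 mM final) at 30°C. Linear hydrolysis rate read for 20 min (ex 365/em 450 nm). Triplicates, mean ± SEM. IC50 from activity loss.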

Molecule | inhibition of cathepsin H (in words) ([1]; listed as sialostatin L2) | inhibition of cathepsin B (in words) [2] | inhibition of cathepsin H (in words) [1]
B1 | no detectable inhibition | no inhibition | 
B2 |  | no inhibition | no inhibition

Source: paper PMC2909360 (Molecular microbiology, 2010)
